Converted amounts (≈) assume the structure as drawn.

What all share (assay type): functional
Experiment [1] deals with Candida albicans. As to the kind of experiment: Antimicrobial activity against azole-resistant Candida albicans isolate CA10 assessed as growth at 16 ug/ml co-treated with 0.031 ug/ml calcineurin signaling inhibitor tacrolimus after 48 hrs by microdilution checkboard technique relative to control. Also on record: scale not given: the % may be the effect or the level left. Summed up: (§1)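 Checkerboard microdilution in RPMI 1640 (pH 7.0, 2% dextrose, 0.165 M MOPS). Azole dilutions run along columns and FK506 along rows, at 4× final concentration. Final inoculum 2.5 × 10^3 CFU/ml from Sabouraud-subcultured cells. Incubated 35°C for 48 h; OD read at 492 nm. Background from microorganism-free plates subtracted. Growth % = well OD / drug-free well OD. Triplicate on different days, values averaged.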
On the technique in general: In broth dilution the organism is exposed to a series of concentrations in liquid medium.

The test system of experiment [2] is Candida albicans. As to the kind of experiment: Antimicrobial activity against azole-resistant Candida albicans isolate CA10 assessed as growth at 0.125 ug/ml cotreated with 0.063 ug/ml calcineurin signaling inhibitor Tacrolimus after 48 hrs by microdilution checkboard technique relative to control. Also on record: scale not given: the % may be the effect or the level left. A digest of the protocol: (§2)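 Checkerboard microdilution in MOPS-buffered RPMI 1640 (pH 7.0, 2% dextrose). Final ranges: azole 0.125–128 μg/ml (FLC) or 0.008–8 μg/ml (ITR, VRC), tacrolimus 0.002–0.125 μg/ml; solvent 1% in single-drug wells. Inoculum 2.5 × 10^3 CFU/ml, 35°C, 48 h. Growth % = background-subtracted OD492 of each well / drug-free well. Triplicate on different days.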

Experiment [3] deals with Candida albicans. As to the kind of experiment: Antimicrobial activity against azole-resistant Candida albicans isolate CA10 assessed as growth at 0.25 ug/ml cotreated with 0.016 ug/ml calcineurin signaling inhibitor Tacrolimus after 48 hrs by microdilution checkboard technique relative to control. On the set-up: scale not given: the % may be the effect or the level left. Summed up:
as §1

Experiment [4] has as its system Candida albicans. As to the kind of experiment: Antimicrobial activity against azole-resistant Candida albicans isolate CA10 assessed as growth at 0.5 ug/ml co-treated with 0.016 ug/ml calcineurin signaling inhibitor tacrolimus after 48 hrs by microdilution checkboard technique relative to control. On the set-up: scale not given: the % may be the effect or the level left. Summed up:
as §2

Experiment [5] has as its system Candida albicans. As to the kind of experiment: Antimicrobial activity against azole-resistant Candida albicans isolate CA10 assessed as growth at 1 ug/ml cotreated with 0.016 ug/ml calcineurin signaling inhibitor tacrolimus after 48 hrs by microdilution checkerboard technique relative to control. Also on record: scale not given: the % may be the effect or the level left. A digest of the protocol:
as §2

Experiment [6] deals with Candida albicans. As to the kind of experiment: Antimicrobial activity against azole-resistant Candida albicans isolate CA10 assessed as growth at 2 ug/ml cotreated with 0.016 ug/ml calcineurin signaling inhibitor Tacrolimus after 48 hrs by microdilution checkboard technique relative to control. On the set-up: scale not given: the % may be the effect or the level left. A digest of the protocol:
as §2

For experiment [7], the system named is Candida albicans. As to the kind of experiment: Antimicrobial activity against azole-resistant Candida albicans isolate CA10 assessed as growth at 0.125 ug/ml cotreated with 0.002 ug/ml calcineurin signaling inhibitor Tacrolimus after 48 hrs by microdilution checkboard technique relative to control. Also on record: scale not given: the % may be the effect or the level left. Summed up: as §2

Experiment [8] has as its system Candida albicans. As to the kind of experiment: Antimicrobial activity against azole-resistant Candida albicans isolate CA10 assessed as growth at 0.25 ug/ml cotreated with 0.002 ug/ml calcineurin signaling inhibitor Tacrolimus after 48 hrs by microdilution checkboard technique relative to control. On the set-up: scale not given: the % may be the effect or the level left. A digest of the protocol:
as §1

For experiment [9], the system named is Candida albicans. As to the kind of experiment: Antimicrobial activity against azole-resistant Candida albicans isolate CA10 assessed as growth at 4 ug/ml cotreated with 0.002 ug/ml calcineurin signaling inhibitor tacrolimus after 48 hrs by microdilution checkerboard technique relative to control. Also on record: scale not given: the % may be the effect or the level left. A digest of the protocol: (§3)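 CA10 in RPMI 1640 with 2% dextrose and 0.165 M MOPS, pH 7.0. Checkerboard used twofold dilutions, with azole alone in row H and the drug-free growth control in well H1. Final inoculum was 2.5 × 10^3 CFU/ml, incubated 35°C for 48 h, with OD read at 492 nm. Growth % = background-subtracted well OD / drug-free well OD. Run in triplicate on different days.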

Experiment [10] has as its system Candida albicans. As to the kind of experiment: Antimicrobial activity against azole-resistant Candida albicans isolate CA10 assessed as growth at 16 ug/ml co-treated with 0.002 ug/ml calcineurin signaling inhibitor tacrolimus after 48 hrs by microdilution checkboard technique relative to control. On the set-up: scale not given: the % may be the effect or the level left. Summed up: as §2

For experiment [11], the system named is Candida albicans. As to the kind of experiment: Antimicrobial activity against azole-resistant Candida albicans isolate CA10 assessed as growth at 64 ug/ml co-treated with 0.002 ug/ml calcineurin signaling inhibitor tacrolimus after 48 hrs by microdilution checkboard technique relative to control. On the set-up: scale not given: the % may be the effect or the level left. Summed up: as §3

For experiment [12], the system named is Candida albicans. As to the kind of experiment: Antimicrobial activity against azole-resistant Candida albicans isolate CA10 assessed as growth at 1 ug/ml cotreated with 0.008 ug/ml calcineurin signaling inhibitor Tacrolimus after 48 hrs by microdilution checkboard technique relative to control. On the set-up: scale not given: the % may be the effect or the level left. A digest of the protocol: as §2

Experiment [13] relates to Candida albicans. As to the kind of experiment: Antimicrobial activity against azole-resistant Candida albicans isolate CA10 assessed as growth at 8 ug/ml co-treated with 0.008 ug/ml calcineurin signaling inhibitor tacrolimus after 48 hrs by microdilution checkboard technique relative to control. On the set-up: scale not given: the % may be the effect or the level left. A digest of the protocol: as §3

For experiment [14], the system named is Candida albicans. As to the kind of experiment: Antimicrobial activity against azole-resistant Candida albicans isolate CA10 assessed as growth at 32 ug/ml co-treated with 0.008 ug/ml calcineurin signaling inhibitor tacrolimus after 48 hrs by microdilution checkboard technique relative to control. Also on record: scale not given: the % may be the effect or the level left. Summed up:
as §3

In experiment [15] the test system is Candida albicans. As to the kind of experiment: Antimicrobial activity against azole-resistant Candida albicans isolate CA10 assessed as growth at 0.25 ug/ml cotreated with 0.004 ug/ml calcineurin signaling inhibitor Tacrolimus after 48 hrs by microdilution checkboard technique relative to control. On the set-up: scale not given: the % may be the effect or the level left. Summed up:
as §1

Experiment [16] deals with Candida albicans. As to the kind of experiment: Antimicrobial activity against azole-resistant Candida albicans isolate CA10 assessed as growth at 2 ug/ml cotreated with 0.004 ug/ml calcineurin signaling inhibitor tacrolimus after 48 hrs by microdilution checkerboard technique relative to control. On the set-up: scale not given: the % may be the effect or the level left. A digest of the protocol: as §2

In experiment [17] the test system is Candida albicans. As to the kind of experiment: Antimicrobial activity against azole-resistant Candida albicans isolate CA10 assessed as growth at 8 ug/ml co-treated with 0.004 ug/ml calcineurin signaling inhibitor tacrolimus after 48 hrs by microdilution checkboard technique relative to control. On the set-up: scale not given: the % may be the effect or the level left. Summed up:
as §3

Experiment [18] has as its system Candida albicans. As to the kind of experiment: Antimicrobial activity against azole-resistant Candida albicans isolate CA10 assessed as growth at 16 ug/ml co-treated with 0.004 ug/ml calcineurin signaling inhibitor tacrolimus after 48 hrs by microdilution checkboard technique relative to control. On the set-up: scale not given: the % may be the effect or the level left. Summed up:
as §2

The test system of experiment [19] is Candida albicans. As to the kind of experiment: Antimicrobial activity against azole-resistant Candida albicans isolate CA10 assessed as growth at 0.25 ug/ml after 48 hrs by microdilution checkerboard technique relative to control. A digest of the protocol: as §1
For experiment [20], the system named is Candida albicans. As to the kind of experiment: Antimicrobial activity against azole-resistant Candida albicans isolate CA10 assessed as growth at 2 ug/ml after 48 hrs by microdilution checkerboard technique relative to control. Summed up: as §2
The test system of experiment [21] is Candida albicans. As to the kind of experiment: Antimicrobial activity against azole-resistant Candida albicans isolate CA10 assessed as growth at 0.008 ug/ml after 48 hrs by microdilution checkerboard technique relative to control. A digest of the protocol: as §2
In experiment [22] the test system is Candida albicans. As to the kind of experiment: Antimicrobial activity against azole-susceptible Candida albicans isolate CA12 after 48 hrs by broth microdilution method. As to conditions: isolate CA12, 48 h. Summed up:
(§4)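 CLSI M27-A2 broth microdilution was run in RPMI 1640 (pH 7.0, 2% dextrose, 0.165 M MOPS). Inoculum was 2.5 × 10^3 CFU/ml, incubated 35°C for 48 h without shaking. Plates were read visually (0–5 scale) and at OD 492 nm. MIC80 = lowest concentration giving an 80% absorbance decrease vs drug-free control. Triplicate.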

Experiment [23] concerns Candida albicans. As to the kind of experiment: Antimicrobial activity against azole-susceptible Candida albicans isolate CA14 after 48 hrs by broth microdilution method. Conditions: isolate CA14, 48 h. Summed up: as §4
Experiment [24] concerns Candida albicans. As to the kind of experiment: Antimicrobial activity against azole-resistant Candida albicans isolate CA10 assessed as growth at 0.25 ug/ml cotreated with 0.125 ug/ml calcineurin signaling inhibitor Tacrolimus after 48 hrs by microdilution checkboard technique relative to control. Also on record: scale not given: the % may be the effect or the level left. Summed up: as §1

A word on the MIC: it is the least concentration at which growth counts as inhibited. On to `OC(Cn1cncn1)(Cn1cncn1)c1ccc(F)cc1F` [FLUCONAZOLE], for which the Activity in the experiment on Candida albicans [1] is 15%; with Candida albicans [2] it was 27%; with Candida albicans [3], 23%; in the experiment on Candida albicans [4], 21%; in the experiment on Candida albicans [5] it was 24%; in the experiment with Candida albicans [6], 20%. Moreover, the Activity is 76% in the experiment on Candida albicans [7]; 61% with Candida albicans [8]; 44% in the experiment on Candida albicans [9]; 35% in the experiment on Candida albicans [10]; 28% in the experiment on Candida albicans [11]; 25% with Candida albicans [12]. Moreover, the Activity in the experiment with Candida albicans [13] is recorded as 28%; with Candida albicans [14], 25%; with Candida albicans [15], 42%; in the experiment on Candida albicans [16], 32%; in the experiment with Candida albicans [17] it was 34%; in the experiment on Candida albicans [18], 35%. Moreover, the Activity in the experiment on Candida albicans [19] stood at 63%; in the experiment with Candida albicans [20], 54%; in the experiment on Candida albicans [21], 96%; in the experiment with Candida albicans [24] it was 7%. The MIC in the experiment on Candida albicans [22] was 4 µg/mL (≈ 13.1 µM); with Candida albicans [23] it was 0.5 µg/mL (≈ 1.63 µM).

(Values after ChEMBL document CHEMBL1151472, “In vitro interactions between tacrolimus and azoles against Candida albicans determined by different methods” (2008).)
